Tests used:
Assay type in all cases: toxicity, cell-based
Fibroblast = assay: Multiplex assay against human fibroblast
Method in brief: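 Values for tubulin, mitochondrial-mass and membrane-permeability phenotypes are per cents of cells with healthy nuclei. These cells were identified by CellPathfinder machine-learning gating of live cells that had been stained at seeding with Hoechst33342, BioTracker Green Microtubule Cytoskeleton Dye, MitoTracker Red and Annexin V Alexa Fluor 680 and imaged on a CQ1 microscope at 37°C and 5% CO2 after compound addition. The gating first set Hoechst high-intensity objects apart from normal cells, then split normal cells into healthy, pyknosed or fragmented nuclei, and pyknosed cells into mitotic or apoptotic.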

HEK-293T = assay: Incucyte cell viability with HEK293T; settings: human, 10 µM, compound concentration 10 uM; further: filed as whole numbers so only -1 and 0 and 1 occur
U2OS = assay: Incucyte cell viability with U2OS; settings: human, 10 µM, compound concentration 10 uM; further: filed as whole numbers so only -1 and 0 and 1 occur
[1] = 12 h, 1 µM, compound concentration 1 uM, replicate 1
[2] = 12 h, 1 µM, compound concentration 1 uM, replicate 2
[3] = 12 h, 10 µM, compound concentration 10 uM, replicate 1
[4] = 12 h, 10 µM, compound concentration 10 uM, replicate 2
[5] = 24 h, 1 µM, compound concentration 1 uM, replicate 1
[6] = 24 h, 1 µM, compound concentration 1 uM, replicate 2
[7] = 24 h, 10 µM, compound concentration 10 uM, replicate 1
[8] = 24 h, 10 µM, compound concentration 10 uM, replicate 2
[9] = 48 h, 1 µM, compound concentration 1 uM, replicate 1
[10] = 48 h, 1 µM, compound concentration 1 uM, replicate 2
[11] = 48 h, 10 µM, compound concentration 10 uM, replicate 1
[12] = 48 h, 10 µM, compound concentration 10 uM, replicate 2
[13] = 6 h, replicate number 1, timepoint 6 hours
[14] = 12 h, replicate number 1, timepoint 12 hours
[15] = 18 h, replicate number 1, timepoint 18 hours
[16] = 24 h, replicate number 1, timepoint 24 hours

SMILES: Cc1c(P(=S)(c2ccccc2)c2ccccc2)n2ccccc2[n+]1C/C=C/c1ccccc1.[Br-]
- Population Apoptotic (%) (Fibroblast; [1]): 63%
- Population Fragmented Nuclei (%) (Fibroblast; [1]): 26%
- Population Healthy Nuclei (%) (Fibroblast; [1]): 43%
- Population Hoechst High Intensity Objects (%) (Fibroblast; [1]): 7%
- Population Membrane Permeable-Phenotype (%) (Fibroblast; [1]): 7%
- Population Mitochondria Different-Phenotype (%) (Fibroblast; [1]): 28%
- Population Mitotic Cells (%) (Fibroblast; [1]): 36%
- Population Normal (%) (Fibroblast; [1]): 92%
- Population Pyknosed Nuclei (%) (Fibroblast; [1]): 30%
- Population Tubulin-Different-Phenotype (%) (Fibroblast; [1]): 60%
- Total Cell Count (Fibroblast; [1]): 177
- Population Apoptotic (%) (Fibroblast; [2]): 75%
- Population Fragmented Nuclei (%) (Fibroblast; [2]): 50%
- Population Healthy Nuclei (%) (Fibroblast; [2]): 45%
- Population Hoechst High Intensity Objects (%) (Fibroblast; [2]): 22%
- Population Membrane Permeable-Phenotype (%) (Fibroblast; [2]): 10%
- Population Mitochondria Different-Phenotype (%) (Fibroblast; [2]): 50%
- Population Mitotic Cells (%) (Fibroblast; [2]): 25%
- Population Normal (%) (Fibroblast; [2]): 77%
- Population Pyknosed Nuclei (%) (Fibroblast; [2]): 4%
- Population Tubulin-Different-Phenotype (%) (Fibroblast; [2]): 31%
- Total Cell Count (Fibroblast; [2]): 93
- Population Apoptotic (%) (Fibroblast; [3]): 73%
- Population Fragmented Nuclei (%) (Fibroblast; [3]): 23%
- Population Healthy Nuclei (%) (Fibroblast; [3]): 14%
- Population Hoechst High Intensity Objects (%) (Fibroblast; [3]): 14%
- Population Membrane Permeable-Phenotype (%) (Fibroblast; [3]): 5%
- Population Mitochondria Different-Phenotype (%) (Fibroblast; [3]): 64%
- Population Mitotic Cells (%) (Fibroblast; [3]): 26%
- Population Normal (%) (Fibroblast; [3]): 85%
- Population Pyknosed Nuclei (%) (Fibroblast; [3]): 62%
- Population Tubulin-Different-Phenotype (%) (Fibroblast; [3]): 88%
- Total Cell Count (Fibroblast; [3]): 137
- Population Apoptotic (%) (Fibroblast; [4]): 94%
- Population Fragmented Nuclei (%) (Fibroblast; [4]): 21%
- Population Healthy Nuclei (%) (Fibroblast; [4]): 10%
- Population Hoechst High Intensity Objects (%) (Fibroblast; [4]): 8%
- Population Membrane Permeable-Phenotype (%) (Fibroblast; [4]): 83%
- Population Mitochondria Different-Phenotype (%) (Fibroblast; [4]): 83%
- Population Mitotic Cells (%) (Fibroblast; [4]): 5%
- Population Normal (%) (Fibroblast; [4]): 91%
- Population Pyknosed Nuclei (%) (Fibroblast; [4]): 68%
- Population Tubulin-Different-Phenotype (%) (Fibroblast; [4]): 83%
- Total Cell Count (Fibroblast; [4]): 108
- Population Apoptotic (%) (Fibroblast; [5]): 70%
- Population Fragmented Nuclei (%) (Fibroblast; [5]): 22%
- Population Healthy Nuclei (%) (Fibroblast; [5]): 58%
- Population Hoechst High Intensity Objects (%) (Fibroblast; [5]): 9%
- Population Membrane Permeable-Phenotype (%) (Fibroblast; [5]): 5%
- Population Mitochondria Different-Phenotype (%) (Fibroblast; [5]): 40%
- Population Mitotic Cells (%) (Fibroblast; [5]): 29%
- Population Normal (%) (Fibroblast; [5]): 90%
- Population Pyknosed Nuclei (%) (Fibroblast; [5]): 19%
- Population Tubulin-Different-Phenotype (%) (Fibroblast; [5]): 59%
- Total Cell Count (Fibroblast; [5]): 181
- Population Apoptotic (%) (Fibroblast; [6]): 75%
- Population Fragmented Nuclei (%) (Fibroblast; [6]): 55%
- Population Healthy Nuclei (%) (Fibroblast; [6]): 40%
- Population Hoechst High Intensity Objects (%) (Fibroblast; [6]): 33%
- Population Membrane Permeable-Phenotype (%) (Fibroblast; [6]): 9%
- Population Mitochondria Different-Phenotype (%) (Fibroblast; [6]): 31%
- Population Mitotic Cells (%) (Fibroblast; [6]): 25%
- Population Normal (%) (Fibroblast; [6]): 66%
- Population Pyknosed Nuclei (%) (Fibroblast; [6]): 3%
- Population Tubulin-Different-Phenotype (%) (Fibroblast; [6]): 15%
- Total Cell Count (Fibroblast; [6]): 124
- Population Apoptotic (%) (Fibroblast; [7]): 85%
- Population Fragmented Nuclei (%) (Fibroblast; [7]): 17%
- Population Healthy Nuclei (%) (Fibroblast; [7]): 10%
- Population Hoechst High Intensity Objects (%) (Fibroblast; [7]): 18%
- Population Membrane Permeable-Phenotype (%) (Fibroblast; [7]): 8%
- Population Mitochondria Different-Phenotype (%) (Fibroblast; [7]): 83%
- Population Mitotic Cells (%) (Fibroblast; [7]): 14%
- Population Normal (%) (Fibroblast; [7]): 81%
- Population Pyknosed Nuclei (%) (Fibroblast; [7]): 71%
- Population Tubulin-Different-Phenotype (%) (Fibroblast; [7]): 75%
- Total Cell Count (Fibroblast; [7]): 138
- Population Apoptotic (%) (Fibroblast; [8]): 100%
- Population Fragmented Nuclei (%) (Fibroblast; [8]): 23%
- Population Healthy Nuclei (%) (Fibroblast; [8]): 38%
- Population Hoechst High Intensity Objects (%) (Fibroblast; [8]): 26%
- Population Membrane Permeable-Phenotype (%) (Fibroblast; [8]): 81%
- Population Mitochondria Different-Phenotype (%) (Fibroblast; [8]): 81%
- Population Mitotic Cells (%) (Fibroblast; [8]): 0%
- Population Normal (%) (Fibroblast; [8]): 73%
- Population Pyknosed Nuclei (%) (Fibroblast; [8]): 38%
- Population Tubulin-Different-Phenotype (%) (Fibroblast; [8]): 81%
- Total Cell Count (Fibroblast; [8]): 163
- Population Apoptotic (%) (Fibroblast; [9]): 60%
- Population Fragmented Nuclei (%) (Fibroblast; [9]): 33%
- Population Healthy Nuclei (%) (Fibroblast; [9]): 54%
- Population Hoechst High Intensity Objects (%) (Fibroblast; [9]): 12%
- Population Membrane Permeable-Phenotype (%) (Fibroblast; [9]): 6%
- Population Mitochondria Different-Phenotype (%) (Fibroblast; [9]): 42%
- Population Mitotic Cells (%) (Fibroblast; [9]): 40%
- Population Normal (%) (Fibroblast; [9]): 87%
- Population Pyknosed Nuclei (%) (Fibroblast; [9]): 11%
- Population Tubulin-Different-Phenotype (%) (Fibroblast; [9]): 64%
- Total Cell Count (Fibroblast; [9]): 191
- Population Apoptotic (%) (Fibroblast; [10]): 100%
- Population Fragmented Nuclei (%) (Fibroblast; [10]): 29%
- Population Healthy Nuclei (%) (Fibroblast; [10]): 70%
- Population Hoechst High Intensity Objects (%) (Fibroblast; [10]): 10%
- Population Membrane Permeable-Phenotype (%) (Fibroblast; [10]): 2%
- Population Mitochondria Different-Phenotype (%) (Fibroblast; [10]): 48%
- Population Mitotic Cells (%) (Fibroblast; [10]): 0%
- Population Normal (%) (Fibroblast; [10]): 89%
- Population Pyknosed Nuclei (%) (Fibroblast; [10]): 0%
- Population Tubulin-Different-Phenotype (%) (Fibroblast; [10]): 72%
- Total Cell Count (Fibroblast; [10]): 123
- Population Apoptotic (%) (Fibroblast; [11]): 92%
- Population Fragmented Nuclei (%) (Fibroblast; [11]): 36%
- Population Healthy Nuclei (%) (Fibroblast; [11]): 21%
- Population Membrane Permeable-Phenotype (%) (Fibroblast; [11]): 0%
- Population Mitochondria Different-Phenotype (%) (Fibroblast; [11]): 85%
- Population Mitotic Cells (%) (Fibroblast; [11]): 7%
- Population Pyknosed Nuclei (%) (Fibroblast; [11]): 42%
- Population Tubulin-Different-Phenotype (%) (Fibroblast; [11]): 95%
- Total Cell Count (Fibroblast; [11]): 141
- Population Apoptotic (%) (Fibroblast; [12]): 84%
- Population Fragmented Nuclei (%) (Fibroblast; [12]): 52%
- Population Healthy Nuclei (%) (Fibroblast; [12]): 18%
- Population Hoechst High Intensity Objects (%) (Fibroblast; [12]): 32%
- Population Membrane Permeable-Phenotype (%) (Fibroblast; [12]): 25%
- Population Mitochondria Different-Phenotype (%) (Fibroblast; [12]): 75%
- Population Mitotic Cells (%) (Fibroblast; [12]): 15%
- Population Normal (%) (Fibroblast; [12]): 67%
- Population Pyknosed Nuclei (%) (Fibroblast; [12]): 29%
- Population Tubulin-Different-Phenotype (%) (Fibroblast; [12]): 100%
- Total Cell Count (Fibroblast; [12]): 65
- Growth Rate (HEK-293T; 0 h, replicate number 2, timepoint 0 hours): 1
- Growth Rate (HEK-293T; [13]): 0
- Growth Rate (HEK-293T; [14]): 0
- Growth Rate (HEK-293T; [15]): 0
- Growth Rate (HEK-293T; [16]): 0
- Growth Rate (U2OS; [13]): 0
- Growth Rate (U2OS; [14]): 0
- Growth Rate (U2OS; [15]): 0
- Growth Rate (U2OS; [16]): 0

Source: ChEMBL document CHEMBL4689842, “EUbOPEN Chemogenomics Library wave 1” (2021)
